We go through 14 molecules from ChEMBL document CHEMBL4699539, “Dual antagonists of α5β1/αvβ1 integrin for airway hyperresponsiveness” (Bioorg Med Chem Lett, 2020).

The structures appear in SMILES notation. Active and inactive are the calls of the source. The rule behind the calls is not given here. Bounds are passed on as bounds.

Series [1] deals with T1, Integrin alpha-5/beta-1 (Homo sapiens, UniProt P05556+P08648). Description: Inhibition of alpha5beta1 integrin in human SW480 cells assessed as inhibition of cell adhesion to fibronectin incubated for 60 mins by crystal violet staining based analysis. The gist of the method:
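Adhesion of SW480 cells plated on fibronectin coated at 0.3 µg/ml, used to measure α5β1-mediated attachment. IC50 values are means ± S.D., n = 3 or higher.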

Series [2] addresses T2, Integrin alpha-V/beta-1 (Homo sapiens, UniProt P05556+P06756). In words: Inhibition of alphavbeta1 integrin (unknown origin) expressed in CHO cells assessed as inhibition of cell adhesion to fibronectin incubated for 60 mins by crystal violet staining based analysis. The gist of the method: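 Adhesion of CHOαv cells to fibronectin coated at 0.3 µg/ml, used to measure αvβ1-mediated attachment. IC50 values are means ± S.D., n = 3 or higher.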

Series [3] deals with T3, Integrin alpha-V/beta-3 (Homo sapiens, UniProt P05106+P06756). In words: Inhibition of alphavbeta3 integrin (unknown origin) expressed in human SW480 cells transfected with human beta3 assessed as inhibition of cell adhesion to fibrinogen incubated for 60 mins by crystal violet staining based analysis. The gist of the method:
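SW480 cells transfected with human β3, allowed to adhere to fibrinogen coated at 1 µg/ml, used to measure αvβ3-mediated attachment. IC50 values are means ± S.D., n = 3 or higher.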

The target of series [4] is T1, Integrin alpha-5/beta-1. In words: Inhibition of alpha5beta1 integrin (unknown origin) by solid phase binding assay. Format: protein-complex assay.
The target in series [5] is T2, Integrin alpha-V/beta-1. Description: Inhibition of alphavbeta1 integrin (unknown origin) by solid phase binding assay. Format: protein-complex assay.
Series [6] concerns the target T3, Integrin alpha-V/beta-3. Description: Inhibition of alphavbeta3 integrin (unknown origin) by solid phase binding assay. Format: protein-complex assay.
The next series deals with Integrin alpha-V/beta-5 (Homo sapiens, UniProt P06756+P18084). Description: Inhibition of alphavbeta5 integrin (unknown origin) by solid phase binding assay. Format: protein-complex assay.
Another series deals with Integrin alpha-V/beta-6 (Homo sapiens, UniProt P06756+P18564). In words: Inhibition of alphavbeta6 integrin (unknown origin) by solid phase binding assay. In kind it is protein-complex assay.
A further series deals with Integrin alpha-V/beta-8 (Homo sapiens, UniProt P06756+P26012). Description: Inhibition of alphavbeta8 integrin (unknown origin) by solid phase binding assay. In kind it is protein-complex assay.
In another series the target is Integrin alpha-4/beta-1 (Homo sapiens, UniProt P05556+P13612). Description: Inhibition of alpha4beta1 integrin (unknown origin) by solid phase binding assay. In kind it is protein-complex assay.
The species named for the next series is Homo sapiens. Description: Selectivity index, ratio of IC50 for alphavbeta3 integrin (unknown origin) to IC50 for alpha4beta1 integrin (unknown origin) by solid phase binding assay.
Series [7] is filed under the species Mus musculus. Description: Antagonist activity at alpha5beta1 integrin/alphavbeta1 integrin in mouse tracheal rings assessed as inhibition of methacholine-induced airway hyperresponsiveness at 100 nM pretreated with IL-13 for 12 hrs followed by incubation with compound for 1 hr in presence of methacholine. Format: tissue-based. To be noted: Trachea, filed as antagonist. The method in brief: (§1)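 Wild-type mouse tracheal rings incubated 12 h with IL-13 (100 ng/mL), then 1 h with compound or vehicle. Force generated was measured in response to a range of methacholine concentrations. Negative-control rings received no IL-13. n=3 rings per group; statistics by repeated measures of variance.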

The species named for series [8] is Mus musculus. Description: Antagonist activity at alpha5beta1 integrin/alphavbeta1 integrin in mouse tracheal rings assessed as inhibition of methacholine-induced airway hyperresponsiveness at 100 nM incubated with compound for 1 hr in presence of methacholine. The note with it: Trachea, filed as antagonist. Format: tissue-based. The method in brief:
as §1

A short description of series [9]: Apparent permeability of the compound across apical to basolateral side in human Caco-2 cells. In kind it is ADME, cell-based. A general note: Caco-2 monolayers are a common model of the intestinal barrier.
The nature of series [10]: Apparent permeability of the compound across basolateral to apical side in human Caco-2 cells. In kind it is ADME, cell-based.

T3 sequence (P05106 27-788 limits assumed): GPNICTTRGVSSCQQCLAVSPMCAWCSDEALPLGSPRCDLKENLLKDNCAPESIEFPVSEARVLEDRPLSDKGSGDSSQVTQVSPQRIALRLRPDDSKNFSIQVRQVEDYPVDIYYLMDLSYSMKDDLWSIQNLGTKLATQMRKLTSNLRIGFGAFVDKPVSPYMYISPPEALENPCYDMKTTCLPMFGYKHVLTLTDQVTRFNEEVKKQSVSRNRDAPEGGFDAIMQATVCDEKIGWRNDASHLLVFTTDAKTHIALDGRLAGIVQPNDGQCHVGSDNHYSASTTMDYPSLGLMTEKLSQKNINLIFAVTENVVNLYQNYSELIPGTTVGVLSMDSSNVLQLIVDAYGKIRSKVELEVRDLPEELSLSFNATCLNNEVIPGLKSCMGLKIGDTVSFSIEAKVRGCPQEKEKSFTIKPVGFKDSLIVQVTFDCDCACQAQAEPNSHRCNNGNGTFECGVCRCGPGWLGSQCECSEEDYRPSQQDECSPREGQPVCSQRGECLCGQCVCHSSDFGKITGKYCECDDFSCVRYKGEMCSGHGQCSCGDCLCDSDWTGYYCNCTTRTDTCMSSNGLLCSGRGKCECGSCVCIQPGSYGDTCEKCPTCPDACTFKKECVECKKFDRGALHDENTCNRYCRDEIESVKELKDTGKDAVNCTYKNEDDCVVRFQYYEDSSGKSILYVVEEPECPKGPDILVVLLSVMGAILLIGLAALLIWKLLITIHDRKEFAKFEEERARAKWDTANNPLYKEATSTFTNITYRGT
T3 sequence (P06756 31-889 limits assumed): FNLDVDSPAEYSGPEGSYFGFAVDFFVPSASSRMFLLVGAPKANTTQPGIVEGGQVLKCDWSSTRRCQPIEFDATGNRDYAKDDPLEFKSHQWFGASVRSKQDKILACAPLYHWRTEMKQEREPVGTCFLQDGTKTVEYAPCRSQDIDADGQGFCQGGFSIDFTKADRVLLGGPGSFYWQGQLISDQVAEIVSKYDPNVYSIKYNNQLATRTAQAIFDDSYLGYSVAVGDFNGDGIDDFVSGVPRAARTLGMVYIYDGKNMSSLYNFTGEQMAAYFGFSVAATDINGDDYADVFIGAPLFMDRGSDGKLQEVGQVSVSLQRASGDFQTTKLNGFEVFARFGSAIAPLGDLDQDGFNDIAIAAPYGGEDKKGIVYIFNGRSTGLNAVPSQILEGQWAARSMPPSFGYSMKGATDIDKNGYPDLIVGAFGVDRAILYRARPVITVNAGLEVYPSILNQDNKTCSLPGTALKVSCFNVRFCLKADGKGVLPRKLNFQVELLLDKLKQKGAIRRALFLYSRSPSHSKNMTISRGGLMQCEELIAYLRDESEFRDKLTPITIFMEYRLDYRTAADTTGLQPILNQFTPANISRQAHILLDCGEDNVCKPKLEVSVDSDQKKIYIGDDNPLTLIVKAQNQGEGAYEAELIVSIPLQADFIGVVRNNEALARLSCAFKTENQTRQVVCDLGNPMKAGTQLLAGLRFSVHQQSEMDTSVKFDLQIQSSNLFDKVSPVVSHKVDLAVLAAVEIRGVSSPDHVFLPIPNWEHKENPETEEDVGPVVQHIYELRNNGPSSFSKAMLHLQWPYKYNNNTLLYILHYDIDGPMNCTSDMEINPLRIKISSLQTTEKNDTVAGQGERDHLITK
T3 sequence (P06756 891-1048 limits assumed): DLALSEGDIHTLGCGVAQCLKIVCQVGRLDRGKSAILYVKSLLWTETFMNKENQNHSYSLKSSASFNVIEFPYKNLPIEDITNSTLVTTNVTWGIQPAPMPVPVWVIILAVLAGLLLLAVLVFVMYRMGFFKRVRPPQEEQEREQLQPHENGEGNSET
T2 sequence (P05556 21-798 limits assumed): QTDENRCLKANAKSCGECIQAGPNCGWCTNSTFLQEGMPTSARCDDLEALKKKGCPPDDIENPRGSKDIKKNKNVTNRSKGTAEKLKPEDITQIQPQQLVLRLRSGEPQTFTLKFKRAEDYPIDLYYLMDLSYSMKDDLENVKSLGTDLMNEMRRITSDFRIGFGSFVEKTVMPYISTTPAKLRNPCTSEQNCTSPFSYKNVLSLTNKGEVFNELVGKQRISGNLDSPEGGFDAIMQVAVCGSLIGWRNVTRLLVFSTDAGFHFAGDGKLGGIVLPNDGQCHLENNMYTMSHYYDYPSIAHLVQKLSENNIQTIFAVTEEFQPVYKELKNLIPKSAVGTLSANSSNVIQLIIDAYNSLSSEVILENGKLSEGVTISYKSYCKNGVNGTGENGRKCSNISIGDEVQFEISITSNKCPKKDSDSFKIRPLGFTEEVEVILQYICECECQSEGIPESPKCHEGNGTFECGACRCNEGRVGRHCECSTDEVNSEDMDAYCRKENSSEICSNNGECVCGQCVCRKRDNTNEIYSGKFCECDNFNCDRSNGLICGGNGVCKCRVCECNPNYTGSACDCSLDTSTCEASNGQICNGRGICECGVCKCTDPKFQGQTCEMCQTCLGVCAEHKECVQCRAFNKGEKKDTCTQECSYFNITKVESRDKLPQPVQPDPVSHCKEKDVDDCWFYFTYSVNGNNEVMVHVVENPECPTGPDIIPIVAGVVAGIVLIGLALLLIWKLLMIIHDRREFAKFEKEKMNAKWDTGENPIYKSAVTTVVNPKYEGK
T2 sequence (P06756 31-889 limits assumed): as the sequence (P06756 31-889 limits assumed) above
T2 sequence (P06756 891-1048 limits assumed): as the sequence (P06756 891-1048 limits assumed) above
T1 sequence (P05556 21-798 limits assumed): as the sequence (P05556 21-798 limits assumed) above
T1 sequence (P08648 42-894 limits assumed): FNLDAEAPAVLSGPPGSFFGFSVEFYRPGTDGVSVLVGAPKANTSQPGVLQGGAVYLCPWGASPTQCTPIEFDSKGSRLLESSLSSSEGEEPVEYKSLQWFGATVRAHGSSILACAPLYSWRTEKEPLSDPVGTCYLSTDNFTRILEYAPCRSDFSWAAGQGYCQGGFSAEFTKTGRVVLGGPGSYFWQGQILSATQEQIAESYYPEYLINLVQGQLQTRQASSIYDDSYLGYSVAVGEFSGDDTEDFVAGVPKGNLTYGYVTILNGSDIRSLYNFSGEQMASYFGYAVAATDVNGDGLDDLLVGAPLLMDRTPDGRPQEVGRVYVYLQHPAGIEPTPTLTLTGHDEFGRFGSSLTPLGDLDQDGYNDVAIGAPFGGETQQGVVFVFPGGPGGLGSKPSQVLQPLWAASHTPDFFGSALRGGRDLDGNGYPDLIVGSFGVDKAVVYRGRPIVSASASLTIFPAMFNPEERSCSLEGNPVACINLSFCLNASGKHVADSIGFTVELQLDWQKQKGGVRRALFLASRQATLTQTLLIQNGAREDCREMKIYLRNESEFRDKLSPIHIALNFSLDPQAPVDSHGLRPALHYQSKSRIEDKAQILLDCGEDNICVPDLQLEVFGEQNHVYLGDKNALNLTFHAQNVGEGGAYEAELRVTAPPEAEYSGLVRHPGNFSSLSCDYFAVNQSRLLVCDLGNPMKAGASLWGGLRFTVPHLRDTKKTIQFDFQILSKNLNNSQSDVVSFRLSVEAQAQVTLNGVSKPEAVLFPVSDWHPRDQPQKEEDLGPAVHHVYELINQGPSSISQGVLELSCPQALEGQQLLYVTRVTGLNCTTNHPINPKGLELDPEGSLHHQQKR
T1 sequence (P08648 895-1049 limits assumed): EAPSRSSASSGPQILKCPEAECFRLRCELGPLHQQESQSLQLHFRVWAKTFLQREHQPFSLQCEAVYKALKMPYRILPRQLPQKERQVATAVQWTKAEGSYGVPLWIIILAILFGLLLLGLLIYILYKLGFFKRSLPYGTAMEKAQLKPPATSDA
Chain of Integrin alpha-V/beta-8 (P06756 31-889 limits assumed): as the sequence (P06756 31-889 limits assumed) above
Chain of Integrin alpha-V/beta-8 (P06756 891-1048 limits assumed): as the sequence (P06756 891-1048 limits assumed) above
Chain of Integrin alpha-V/beta-8 (P26012 43-769 limits assumed): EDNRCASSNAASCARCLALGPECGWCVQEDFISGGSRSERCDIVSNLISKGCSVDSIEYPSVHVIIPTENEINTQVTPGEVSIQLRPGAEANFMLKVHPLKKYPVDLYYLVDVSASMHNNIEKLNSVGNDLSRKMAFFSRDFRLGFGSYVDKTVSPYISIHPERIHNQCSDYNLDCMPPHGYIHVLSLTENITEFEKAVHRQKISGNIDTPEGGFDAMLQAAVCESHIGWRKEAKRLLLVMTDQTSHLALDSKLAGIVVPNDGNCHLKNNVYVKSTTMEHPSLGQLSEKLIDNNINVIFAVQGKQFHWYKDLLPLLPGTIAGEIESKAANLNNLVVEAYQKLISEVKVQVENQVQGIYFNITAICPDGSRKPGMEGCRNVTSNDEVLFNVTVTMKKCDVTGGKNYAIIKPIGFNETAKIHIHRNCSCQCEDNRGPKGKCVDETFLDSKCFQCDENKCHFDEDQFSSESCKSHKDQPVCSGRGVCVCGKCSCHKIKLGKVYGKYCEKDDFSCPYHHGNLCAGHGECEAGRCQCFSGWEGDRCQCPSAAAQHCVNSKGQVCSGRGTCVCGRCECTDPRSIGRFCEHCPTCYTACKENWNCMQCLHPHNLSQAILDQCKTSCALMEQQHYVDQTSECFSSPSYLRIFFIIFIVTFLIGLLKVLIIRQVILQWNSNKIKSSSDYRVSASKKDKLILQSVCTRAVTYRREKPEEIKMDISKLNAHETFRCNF

Consider `N=C(N)NCCCCCCNC(=O)NC[C@H](NC(=O)[C@@H]1CCCN1S(=O)(=O)c1ccccc1)C(=O)O`, for which the values for the IC50 on Integrin alpha-5/beta-1 [1], on Integrin alpha-V/beta-1 [2] and at Integrin alpha-V/beta-3 [3] were 900 nM, 0.9 nM and 15000 nM, respectively.

Take `CCCCCCCC(=O)Nc1cc(NC(=N)N)cc(C(=O)NCC(=O)NC[C@H](NC(=O)[C@@H]2CCCN2S(=O)(=O)c2ccccc2)C(=O)O)c1`: the IC50 was 110 nM on Integrin alpha-5/beta-1 [1] and 16800 nM on Integrin alpha-V/beta-3 [3].

Take `N=C(N)NCCCCCNC(=O)NC[C@H](NC(=O)[C@@H]1CCCN1S(=O)(=O)c1ccccc1)C(=O)O`: the half-inhibitory concentration (IC50) on Integrin alpha-5/beta-1 [1] is 500 nM; at Integrin alpha-V/beta-1 [2], 0.8 nM.

For `N=C(N)Nc1cc(NC(=O)CCCC(=O)NC23CC4CC(CC(C4)C2)C3)cc(C(=O)NCC(=O)NC[C@H](NC(=O)[C@@H]2CCCN2S(=O)(=O)c2ccccc2)C(=O)O)c1`, the IC50 on Integrin alpha-5/beta-1 [4] is 1 nM; on Integrin alpha-V/beta-1 [5] it was 0.3 nM; at Integrin alpha-V/beta-3 [6] it was greater than 10000 nM; at Integrin alpha-V/beta-5, 980 nM; on Integrin alpha-V/beta-6 it was greater than 10000 nM; at Integrin alpha-V/beta-8 it was greater than 10000 nM. The IC50 at Integrin alpha-4/beta-1 is 161 nM. Further, the Ratio IC50 in the series filed under Homo sapiens was greater than 100.

Turning to `N=C(N)Nc1cc(NC(=O)CCNC(=O)C23CC4CC(CC(C4)C2)C3)cc(C(=O)NCC(=O)NC[C@H](NC(=O)[C@@H]2CCCN2S(=O)(=O)c2ccccc2)C(=O)O)c1`, the IC50 was 1.4 nM at Integrin alpha-5/beta-1 [4]; less than 0.1 nM at Integrin alpha-V/beta-1 [5]; greater than 10000 nM on Integrin alpha-V/beta-3 [6]; greater than 10000 nM on Integrin alpha-V/beta-5; greater than 10000 nM on Integrin alpha-V/beta-6; greater than 10000 nM at Integrin alpha-V/beta-8. The IC50 at Integrin alpha-4/beta-1 was determined as 100 nM. In addition, the Ratio IC50 in the series listed under Homo sapiens was greater than 100.

For the molecule `N=C(N)Nc1cccc(C(=O)NCC(=O)NC[C@H](NC(=O)[C@@H]2CCCN2S(=O)(=O)c2ccccc2)C(=O)O)c1`, the IC50 is 32 nM on Integrin alpha-V/beta-1 [2] and 1100 nM at Integrin alpha-V/beta-3 [3]. Moreover, the inhibition result in the series listed under Mus musculus [7] and in the series filed under Mus musculus [8] was “Active” in each case.

Turning to `N=C(N)Nc1cc(NC(=O)CCCN)cc(C(=O)NCC(=O)NC[C@H](NC(=O)[C@@H]2CCCN2S(=O)(=O)c2ccccc2)C(=O)O)c1`, the IC50 on Integrin alpha-5/beta-1 [1] was determined as 32 nM; at Integrin alpha-V/beta-3 [3], 56000 nM.

`N=C(N)NCCCCNC(=O)NC[C@H](NC(=O)[C@@H]1CCCN1S(=O)(=O)c1ccccc1)C(=O)O`: the IC50 on Integrin alpha-5/beta-1 [1] was 9700 nM; at Integrin alpha-V/beta-1 [2], 4 nM; on Integrin alpha-V/beta-3 [3] it was greater than 100000 nM.

As to `N=C(N)NCCCCCC(=O)NC[C@H](NC(=O)[C@@H]1CCCN1S(=O)(=O)c1ccccc1)C(=O)O`, the IC50 at Integrin alpha-5/beta-1 [1] stood at 830 nM; at Integrin alpha-V/beta-1 [2] it was 316 nM; on Integrin alpha-V/beta-3 [3] it was 10000 nM.

For the molecule `N=C(N)Nc1cc(NC(=O)CCCCNC(=O)C23CC4CC(CC(C4)C2)C3)cc(C(=O)NCC(=O)NC[C@H](NC(=O)[C@@H]2CCCN2S(=O)(=O)c2ccccc2)C(=O)O)c1`, the IC50 on Integrin alpha-5/beta-1 [4] was 0.7 nM; at Integrin alpha-V/beta-1 [5], less than 0.1 nM; on Integrin alpha-V/beta-3 [6] it was greater than 10000 nM; at Integrin alpha-V/beta-5, 320 nM; at Integrin alpha-V/beta-6, 1870 nM; at Integrin alpha-V/beta-8 it was 6830 nM. This molecule had a 50% inhibitory concentration (IC50) at Integrin alpha-4/beta-1 of 182 nM. Also, the Ratio IC50 in the series listed under Homo sapiens is greater than 100.

Consider `N=C(N)Nc1cccc(C(=O)NNC(=O)NC[C@H](NC(=O)[C@@H]2CCCN2S(=O)(=O)c2ccccc2)C(=O)O)c1`, for which the results for the IC50 at Integrin alpha-5/beta-1 [1], on Integrin alpha-V/beta-1 [2] and on Integrin alpha-V/beta-3 [3] were 50 nM, 158 nM and 6500 nM, respectively.

For `N=C(N)NCCCCC(=O)Nc1ccc(C[C@H](NC(=O)[C@@H]2CCCN2S(=O)(=O)c2ccccc2)C(=O)O)cc1`, the figures for the IC50 on Integrin alpha-5/beta-1 [1], at Integrin alpha-V/beta-1 [2] and on Integrin alpha-V/beta-3 [3] were greater than 10000 nM, 0.5 nM and greater than 10000 nM, respectively.

Take `N=C(N)Nc1cc(NC(=O)CNC(=O)C23CC4CC(CC(C4)C2)C3)cc(C(=O)NCC(=O)NC[C@H](NC(=O)[C@@H]2CCCN2S(=O)(=O)c2ccccc2)C(=O)O)c1`: the IC50 at Integrin alpha-5/beta-1 [4] was 1.6 nM; at Integrin alpha-V/beta-1 [5] it was less than 0.1 nM; at Integrin alpha-V/beta-3 [6], greater than 10000 nM; on Integrin alpha-V/beta-5, greater than 10000 nM; on Integrin alpha-V/beta-6 it was greater than 10000 nM; at Integrin alpha-V/beta-8, greater than 10000 nM. Moreover, the IC50 on Integrin alpha-4/beta-1 was determined as 136 nM.

Turning to `N=C(N)Nc1cc(NC(=O)CCCNC(=O)C23CC4CC(CC(C4)C2)C3)cc(C(=O)NCC(=O)NC[C@H](NC(=O)[C@@H]2CCCN2S(=O)(=O)c2ccccc2)C(=O)O)c1`, the IC50 on Integrin alpha-5/beta-1 [1] is 2.6 nM; at Integrin alpha-V/beta-1 [2], 0.8 nM; on Integrin alpha-V/beta-3 [3] it was 8800 nM; at Integrin alpha-5/beta-1 [4], 0.8 nM; on Integrin alpha-V/beta-1 [5], 0.14 nM; at Integrin alpha-V/beta-3 [6] it was greater than 10000 nM. The IC50 on Integrin alpha-V/beta-5 is 3000 nM; at Integrin alpha-V/beta-6 it was 2760 nM; at Integrin alpha-V/beta-8 it was greater than 10000 nM; at Integrin alpha-4/beta-1, 105 nM. Also, the Papp in [9] is reported as 0.37 10^-6 cm/s; in [10], 0.27 10^-6 cm/s. Also, the Ratio IC50 in the series listed under Homo sapiens was greater than 100.

One may read the IC50 as the concentration that gives 50% inhibition.
